These results are taken from ChEMBL document CHEMBL4184083, “Design, synthesis and biological evaluation of glutamic acid derivatives as anti-oxidant and anti-inflammatory agents” (Bioorg Med Chem Lett, 2018).

Data set [1] in a line: Antioxidant activity assessed as DPPH radical scavenging activity incubated under dark condition for 30 mins by spectrophotometric analysis. The class given is functional. Summed up:
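DPPH radical reduction (violet to colorless in ethanol) monitored spectrophotometrically; ascorbic acid run as reference; IC50 reported in µg/ml.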

Data set [2] is described as follows: Chemical stability of the compound assessed as parent compound remaining at 1 mg/ml measured after 28 days at 45 degC by HPLC method (reference value: 100%). The class given is physicochemical. The conditions noted are these: read-out: Stability. A digest of the protocol: (§1)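 Sample dissolved at 1 mg in 1 mL distilled water, stored at 45 °C and analysed by HPLC at intervals up to 28 days; remaining amount expressed relative to day-0 HPLC peak area set as 100%.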

For data set [3], the system named is RAW264.7. Nature of the data set: Cytotoxicity against mouse RAW264.7 cells assessed as decrease in cell viability at 100 ug/ml after 24 hrs by WST-1 assay. The class given is cell-based. The conditions noted are these: raw264.7, 24 h.
Data set [4] is described as follows: Chemical stability of the compound assessed as parent compound remaining at 1 mg/ml measured after 14 days at 45 degC by HPLC method (reference value: 100%). The class given is physicochemical. The note with it: read-out: Stability. Summed up: as §1
Data set [5] is described as follows: Chemical stability of the compound assessed as parent compound remaining at 1 mg/ml measured after 1 day at 45 degC by HPLC method (reference value: 100%). The class given is physicochemical. The note with it: read-out: Stability. Summed up:
as §1

Data set [6] in a line: Chemical stability of the compound assessed as parent compound remaining at 1 mg/ml measured after 7 days at 45 degC by HPLC method (reference value: 100%). The conditions noted are these: read-out: Stability. The class given is physicochemical. Summed up:
as §1

The nature of data set [7]: Chemical stability of the compound assessed as parent compound remaining at 1 mg/ml measured after 21 days at 45 degC by HPLC method (reference value: 100%). Type of data set: physicochemical. The note with it: read-out: Stability. Summed up: as §1
The species named for data set [8] is Danio rerio. Put plainly: Effect on neutrophil recruitment to wounded tail fin in Tg(mpx:GFP) zebrafish larvae at 10 to 50 ug/ml measured after 6 hrs. The class given is ADME, organism-based.
The subject of data set [9] is Danio rerio. Put plainly: Antiinflammatory activity in Tg(mpx:GFP) zebrafish larvae assessed as decrease in neutrophil recruitment to wounded tail fin at 10 to 50 ug/ml dosed 4 hrs post amputation measured after 6 hrs. The class given is functional, organism-based.
Data set [10] concerns RAW264.7. Nature of the data set: Antiinflammatory activity in mouse RAW264.7 cells assessed as inhibition of LPS-induced nitric oxide production after 24 hrs by Griess reagent based assay. The class given is functional, cell-based. Summed up:
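RAW264.7 mouse macrophages co-treated with LPS (0.3 μg/mL) plus the test agent at a range of concentrations; NO output quantified as nitrite accumulated in culture medium after 24 h incubation.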

Values after ≈ are worked out from the molar mass of the structure shown. Active and inactive are the calls of the source. The calls are words filed in the database; no cut-off is given here.

On to `Cc1ccc(NNC(=O)CC[C@H](N)C(=O)O)c(C)c1`, for which, in [1], the IC50 was found to be 15.75 µg/mL (≈ 59.4 µM).
In the case of `Cc1ccc(NNC(=O)CC[C@H](N)C(=O)O)cc1`, in data set [2], the remaining at 672 h, 1 mg/ml is 50.4%. For the same compound, the Activity result in the data set on RAW264.7 [3] was “Non-Toxic”. For the same compound, in [4], the remaining at 336 h, 1 mg/ml is 72.2%. In addition, the IC50 in data set [1] was found to be 9.99 µg/mL (≈ 39.8 µM). Also, in data set [5], the remaining at 24 h, 1 mg/ml was 85.1%. In addition, the remaining at 168 h, 1 mg/ml in [6] stood at 82%. Besides, the remaining at 504 h, 1 mg/ml in [7] is 58.1%.
Regarding `N[C@@H](CCC(=O)Nc1ccccc1O)C(=O)O`, the IC50 in data set [1] was 162.42 µg/mL (≈ 682 µM).
Consider `N[C@@H](CCC(=O)NNc1ccccc1O)C(=O)O`, for which the remaining at 24 h, 1 mg/ml in data set [5] stood at 45.7%.
With `O=C1O[C@H]([C@@H](O)CO)C(O)=C1O` [ASCORBIC ACID], in [1], the IC50 came to 17.38 µg/mL (≈ 98.7 µM).
Turning to `N[C@@H](CCC(=O)NNc1cc(O)cc(O)c1)C(=O)O`, the IC50 in data set [1] worked out at 316.86 µg/mL (≈ 1180 µM).
Take `Cc1ccccc1NNC(=O)CC[C@H](N)C(=O)O`: the Activity result with RAW264.7 [3] is “Non-Toxic”. The remaining at 336 h, 1 mg/ml in data set [4] was found to be 56.7%. Further, the IC50 in [1] is 6.24 µg/mL (≈ 24.8 µM). Further, the remaining at 24 h, 1 mg/ml in data set [5] amounted to 82.3%. The remaining at 168 h, 1 mg/ml in [6] worked out at 73.8%.
On to `Cc1cccc(NNC(=O)CC[C@H](N)C(=O)O)c1`, for which, in [1], the IC50 was found to be 10.1 µg/mL (≈ 40.2 µM).
On to `O=C(CC[C@H](NC(=O)OCc1ccccc1)C(=O)OCc1ccccc1)NNc1ccccc1OCc1ccccc1`, for which the IC50 in data set [1] was 44.98 µg/mL (≈ 79.2 µM).
Regarding `N[C@@H](CCC(=O)NNc1ccccc1F)C(=O)O`, the IC50 in data set [1] was determined as 10.86 µg/mL (≈ 42.5 µM).
`N[C@@H](CCC(=O)NNc1ccc(O)cc1O)C(=O)O`: in data set [1], the IC50 was 28.01 µg/mL (≈ 104 µM).
Regarding `N[C@@H](CCC(=O)NNc1cccc(O)c1)C(=O)O`, the IC50 in [1] stood at 10.67 µg/mL (≈ 42.1 µM).
On to `CS(=O)(=O)c1ccc(NNC(=O)CC[C@H](N)C(=O)O)c(F)c1`, for which the Activity result in the data set filed under Danio rerio [8] and with RAW264.7 [3] was “Non-Toxic” each time. Also, the remaining at 672 h, 1 mg/ml in data set [2] was determined as 87.2%. Moreover, the outcome with Danio rerio [9] was Active. Besides, the remaining at 336 h, 1 mg/ml in [4] came out at 87%. The inhibition entry in the data set on RAW264.7 [10] was “Dose-dependent effect”. In addition, the IC50 in data set [1] came to 8.72 µg/mL (≈ 26.2 µM). In [5], the remaining at 24 h, 1 mg/ml was found to be 99.4%. The remaining at 168 h, 1 mg/ml in data set [6] is 95%. The remaining at 504 h, 1 mg/ml in data set [7] worked out at 88.8%.
Turning to `CS(=O)(=O)c1ccc(NNC(=O)CC[C@H](N)C(=O)O)cc1`, the remaining at 672 h, 1 mg/ml in [2] was 70.7%. Also, the remaining at 336 h, 1 mg/ml in [4] turned out to be 85.5%. Besides, in data set [1], the IC50 came out at 9.57 µg/mL (≈ 30.3 µM). In addition, the remaining at 24 h, 1 mg/ml in data set [5] is 100%. In addition, in data set [6], the remaining at 168 h, 1 mg/ml is 94.6%. Also, the remaining at 504 h, 1 mg/ml in data set [7] was found to be 79.2%.
For the compound `Cl.NC(CCC(=O)O)C(=O)NNc1ccccc1O` (configuration not stated), the IC50 in data set [1] was 37.19 µg/mL.
Consider `N[C@@H](CCC(=O)NNc1ccc(F)cc1)C(=O)O`, for which the IC50 in data set [1] was determined as 13.77 µg/mL (≈ 53.9 µM).
The same measure, in the same setting: as for `N[C@@H](CCC(=O)NNc1cccc(F)c1)C(=O)O`, the figure is 11.44 µg/mL (≈ 44.8 µM); as for `CCc1ccccc1NNC(=O)CC[C@H](N)C(=O)O`, 17.14 µg/mL (≈ 64.6 µM).
